Screening data as filed in PubChem.
T cruzi HTS: inhibitors of intracellular Trypanosoma cruzi. activity score (inhibition), % at 5.01 µM. 22,000 tested, 4.9% active. intracellular Trypanosoma cruzi in host cells, plate reader. AID 651903; in the data active = activity score above about 55%;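 note: parasites and compound incubated about four days before reading; 0% = median of neutral control wells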
A1 apoptosis 2: A1 inhibition read as caspase activation; MEF A1-2A-BIM cells, caspase-Glo luminescence, 3 h; percent of clofoctol response, DMSO zero; caspase activation, % (concentration not given with the values); 24,000 tested, under 10 active; in the data active = caspase activation above about 5.9%
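Evaluation: Caspase-3/7 activity from luminescence increase | Assay system: A1-2A-BIM mouse embryonic fibroblasts | Quantity: 2500 MEF cells/well | Medium: RPMI-1640 plus 10% FBS | Detection: Caspase-Glo 3/7 luminescence, 1 h at room temperature | Dosing: 50 nL compound per well, pinned | Timing: Cells settled overnight, compound exposure 3 h at 37 °C, 5% CO2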
INS-1E ATP HTS: rescue of cytokine-induced death in INS-1E beta cells | INS-1E cytokine-induced death, ATP luminescence, 48 h; normalised: neutral wells 0, positive control 100 | 20,000 tested, 0.1% active | protection from cytokine-induced ATP loss, % at 10 µM | AID 488910;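 active = mean replicate protection from cytokine-induced ATP loss at least 50% and at least 75% of replicates each reaching 50%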
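Assay system: INS-1E rat cells / Quantity: 8000 cells per well / Medium: RPMI without phenol red, 5% FBS / Probe or stimulus: three-cytokine cocktail (IFN-γ, TNF-α, IL-1β) / Dosing: one compound concentration, pin transfer / Timing: 48 h co-treatment, 10 min post-lysis read / Technique: CellTiter-Glo luminescence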
Starred values were filed as active, the others as inactive; . = no result shown. The full list was thinned out, with hits kept by preference.

SMILES | T cruzi HTS | A1 apoptosis 2 | INS-1E ATP HTS
C[C@@H]1CN([C@H](C)CO)C(=O)c2cc(NC(=O)Nc3ccc(F)cc3)ccc2O[C@@H](C)CCCCO[C@@H]1CN(C)Cc1ccc(C(F)(F)F)cc1 | . | -1 | .
C[C@H](CO)N1C[C@H](C)[C@H](CN(C)Cc2ccc(C(=O)Nc3ccccc3N)cc2)Oc2ccc(NS(=O)(=O)c3ccc(F)cc3)cc2C1=O | 63* | 0 | 18
C[C@H](CO)N1C[C@H](C)[C@H](CN(C)CC2CCCCC2)Oc2c(NC(=O)CCCCCC(=O)Nc3ccccc3N)cccc2C1=O | 39 | -1 | 6
COc1ccc(S(=O)(=O)Nc2ccc3c(c2)CC(=O)N([C@H](C)CO)C[C@H](C)[C@H](CN(C)Cc2ccc(Oc4ccccc4)cc2)O3)cc1 | 22 | . | -16
C[C@@H]1CN([C@H](C)CO)C(=O)Cc2cc(NS(=O)(=O)c3ccc(F)cc3)ccc2O[C@@H]1CN(C)Cc1ccc(Cl)c(Cl)c1 | 63* | . | -34
COc1ccc(S(=O)(=O)N(C)C[C@H]2Oc3c(NC(=O)c4nc5ccccc5s4)cccc3C(=O)N([C@@H](C)CO)C[C@@H]2C)cc1 | 63* | . | -11
C[C@@H]1CN([C@H](C)CO)C(=O)Cc2cc(NS(=O)(=O)c3ccc(F)cc3)ccc2O[C@@H]1CN(C)Cc1ccccc1 | 62* | 0 | -6
C[C@@H]1CN([C@H](C)CO)C(=O)c2cccc(NC(=O)Nc3ccc(C(F)(F)F)cc3)c2O[C@H]1CN(C)Cc1ccc(C(F)(F)F)cc1 | 37 | 0 | 10
COc1ccc(NC(=O)Nc2ccc3c(c2)C(=O)N([C@@H](C)CO)C[C@@H](C)[C@@H](CN(C)Cc2ccc(C(F)(F)F)cc2)OCCCC[C@H](C)O3)cc1 | . | -1 | .
C[C@@H]1CN([C@@H](C)CO)C(=O)c2cccc(NC(=O)Nc3ccc(C(F)(F)F)cc3)c2O[C@H]1CN(C)Cc1ccc(Oc2ccccc2)cc1 | 52 | -1 | -55
C[C@@H]1CN([C@@H](C)CO)C(=O)Cc2cc(NC(=O)Nc3ccc(C(F)(F)F)cc3)ccc2O[C@@H]1CN(C)Cc1ccc(Cl)c(Cl)c1 | 57* | . | -37
O=C(O)CCCCCC(=O)N/N=C/c1cccc(Br)c1 | -13 | -1 | -2
Cc1noc(C)c1NC(=O)Nc1ccc2c(c1)CC(=O)N([C@@H](C)CO)C[C@H](C)[C@@H](CN(C)C(=O)Nc1ccccc1)O2 | -28 | . | 9
COC(=O)CCCCCCC(=O)N/N=C/c1cc(O)ccc1O | -16 | -1 | 31
Cc1cccc(CN(C)C[C@@H]2Oc3ncc(-c4ccc(F)cc4)cc3C(=O)N([C@H](C)CO)C[C@@H]2C)c1 | 34 | . | .
C[C@H](CO)N1C[C@H](C)[C@@H](CN(C)Cc2ccc(C(=O)Nc3ccccc3N)cc2)Oc2c(NS(=O)(=O)c3ccccc3)cccc2C1=O | 51 | 0 | -4
Cc1ccc(S(=O)(=O)N(C)C[C@@H]2Oc3c(NC(=O)CCCCCC(=O)Nc4ccccc4N)cccc3C(=O)N([C@H](C)CO)C[C@@H]2C)cc1 | 73* | -1 | -3
COc1ccc(S(=O)(=O)Nc2ccc3c(c2)C(=O)N([C@H](C)CO)C[C@H](C)[C@H](CN(C)Cc2ccc(C(=O)Nc4ccccc4N)cc2)OCCCC[C@@H](C)O3)cc1 | 46 | -1 | -1
O=C(N/N=C/c1ccoc1)c1ccccn1 | -4 | . | -1
C[C@H]1CCCCO[C@H](CN(C)C(=O)Nc2ccc(C(F)(F)F)cc2)[C@@H](C)CN([C@@H](C)CO)C(=O)c2cc(NC(=O)Nc3ccc(F)cc3)ccc2O1 | . | -1 | .
C[C@@H]1CN([C@H](C)CO)C(=O)c2cccc(NC(=O)c3nc4ccccc4s3)c2O[C@H]1CN(C)C(=O)Nc1ccc(C(F)(F)F)cc1 | 61* | 1 | -2
C[C@@H]1CN([C@@H](C)CO)C(=O)c2cccc(NC(=O)C3CCCCC3)c2O[C@H]1CN(C)Cc1ccc(C(F)(F)F)cc1 | 75* | -1 | -27
C[C@H](CO)N1C[C@H](C)[C@H](CN(C)C)Oc2ncc(-c3cccc(F)c3)cc2C1=O | 71* | . | .
C[C@H]1CN([C@@H](C)CO)C(=O)c2cccc(NC(=O)C3CCCCC3)c2O[C@@H]1CN(C)S(=O)(=O)c1ccccc1 | 5 | . | 2
C[C@H](CO)N1C[C@H](C)[C@@H](CN(C)Cc2ccc(Cl)c(Cl)c2)Oc2c(NC(=O)Nc3ccc(F)cc3)cccc2C1=O | 18 | 0 | -23
